Consider four compounds from ChEMBL document CHEMBL1275452, “Epidemiological cutoffs and cross-resistance to azole drugs in Aspergillus fumigatus” (2008).

Assay type in all cases: functional
Experiment [1] deals with Aspergillus fumigatus. The experiment in a line: Antimicrobial activity against azole-resistant Aspergillus fumigatus harboring Tandem repeat-L98H (TR) mutation in cyp51A gene after 48 hrs by microdilution method. A digest of the protocol: (§1)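 EUCAST broth microdilution in RPMI 1640 supplemented to 2% glucose. Inoculum 2 × 105 to 5 × 10^5 CFU/ml, spores counted in a hematocytometer. MIC read at 48 h as the concentration giving complete inhibition of visual growth. Strains with itraconazole MICs of ≥8 mg/liter were tested at least twice on different days (2 to 11 times). Values are geometric means of MICs. QC strain ATCC 204305 was included.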
On the technique in general: In broth dilution the organism is exposed to a series of concentrations in liquid medium.

For experiment [2], the system named is Aspergillus fumigatus. The experiment in a line: Antimicrobial activity against azole-resistant Aspergillus fumigatus harboring M220V, M220K, M220T and M220I mutation in cyp51A gene after 48 hrs by microdilution method. In short, it runs like this:
as §1

Experiment [3] relates to Aspergillus fumigatus. Nature of the experiment: Antimicrobial activity against azole-resistant Aspergillus fumigatus harboring G54V, G54E, G54R and G54W mutation in cyp51A gene after 48 hrs by microdilution method. A digest of the protocol: as §1
Experiment [4] concerns Aspergillus fumigatus. The experiment in a line: Antimicrobial activity against azole-susceptible Aspergillus fumigatus after 48 hrs by microdilution method. A digest of the protocol: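 EUCAST broth microdilution on clinical isolates, RPMI 1640 with glucose to 2%. Inoculum 2 × 105 to 5 × 10^5 CFU/ml, counted as spores in a hematocytometer. MIC read at 48 h as the lowest concentration giving complete inhibition of visual growth. Strains with itraconazole MIC ≤1 mg/liter tested once, some at least twice. Values summarised as geometric means; QC strain ATCC 204305 run alongside.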

As a reminder, the MIC is the least concentration at which growth counts as inhibited. By MIC90 is commonly meant the lowest concentration that inhibits either 90% of growth or 90% of the strains tested, depending on the study. A high value points to lower susceptibility.

The structures appear in SMILES notation. In brackets after ≈: the same amount, converted by molar mass.

`C[C@@H](c1ncncc1F)[C@](O)(Cn1cncn1)c1ccc(F)cc1F` [VORICONAZOLE]: the MIC is 3.7 µg/mL (≈ 10.6 µM) in the experiment with Aspergillus fumigatus [1], 1 µg/mL (≈ 2.86 µM) with Aspergillus fumigatus [2], 0.42 µg/mL (≈ 1.2 µM) with Aspergillus fumigatus [3] and 0.53 µg/mL (≈ 1.52 µM) in the experiment with Aspergillus fumigatus [4]. The MIC90 in the experiment on Aspergillus fumigatus [4] amounted to 1 µg/mL (≈ 2.86 µM).

For the compound `CCC(C)n1ncn(-c2ccc(N3CCN(c4ccc(OCC5COC(Cn6cncn6)(c6ccc(Cl)cc6Cl)O5)cc4)CC3)cc2)c1=O` (stereo not given) [ITRACONAZOLE], the MIC amounted to 16 µg/mL (≈ 22.7 µM) against Aspergillus fumigatus [1], 16 µg/mL (≈ 22.7 µM) in the experiment with Aspergillus fumigatus [2], 16 µg/mL (≈ 22.7 µM) in the experiment with Aspergillus fumigatus [3] and 0.32 µg/mL (≈ 0.453 µM) in the experiment on Aspergillus fumigatus [4]. Further, the MIC90 against Aspergillus fumigatus [4] came out at 0.5 µg/mL (≈ 0.709 µM).

Turning to `CC[C@@H]([C@H](C)O)n1ncn(-c2ccc(N3CCN(c4ccc(OC[C@@H]5CO[C@@](Cn6cncn6)(c6ccc(F)cc6F)C5)cc4)CC3)cc2)c1=O` [POSACONAZOLE], the MIC against Aspergillus fumigatus [1] worked out at 0.68 µg/mL (≈ 0.97 µM); against Aspergillus fumigatus [2], 0.65 µg/mL (≈ 0.928 µM); in the experiment on Aspergillus fumigatus [3], 1.6 µg/mL (≈ 2.28 µM); in the experiment on Aspergillus fumigatus [4] it was 0.08 µg/mL (≈ 0.114 µM). The compound further yielded an MIC90 against Aspergillus fumigatus [4] of 0.125 µg/mL (≈ 0.178 µM).

As to `C[C@@H](c1nc(-c2ccc(C#N)cc2)cs1)[C@](O)(Cn1cncn1)c1ccc(F)cc1F` [RAVUCONAZOLE], the MIC against Aspergillus fumigatus [1] was found to be 6.8 µg/mL (≈ 15.5 µM); in the experiment on Aspergillus fumigatus [2], 1.85 µg/mL (≈ 4.23 µM); in the experiment with Aspergillus fumigatus [3], 0.32 µg/mL (≈ 0.731 µM); with Aspergillus fumigatus [4], 0.6 µg/mL (≈ 1.37 µM). In addition, the MIC90 in the experiment with Aspergillus fumigatus [4] was 1 µg/mL (≈ 2.29 µM).
